pIC50: −log10 of the molar value. Active and inactive are the calls of the source. No cut-off for these calls is given here.
Legend:
[1] = molecular target: T1, Aldehyde dehydrogenase, dimeric NADP-preferring (Homo sapiens) (UniProt P30838); assay: Inhibition of N-terminal-His6 tagged recombinant human ALDH3A1 assessed as remaining enzyme activity by measuring fluorescence of NADPH using 4-NBA and NADP+ as substrate at 10 uM by fluorimetric analysis relative to control
T1 sequence (whole entry): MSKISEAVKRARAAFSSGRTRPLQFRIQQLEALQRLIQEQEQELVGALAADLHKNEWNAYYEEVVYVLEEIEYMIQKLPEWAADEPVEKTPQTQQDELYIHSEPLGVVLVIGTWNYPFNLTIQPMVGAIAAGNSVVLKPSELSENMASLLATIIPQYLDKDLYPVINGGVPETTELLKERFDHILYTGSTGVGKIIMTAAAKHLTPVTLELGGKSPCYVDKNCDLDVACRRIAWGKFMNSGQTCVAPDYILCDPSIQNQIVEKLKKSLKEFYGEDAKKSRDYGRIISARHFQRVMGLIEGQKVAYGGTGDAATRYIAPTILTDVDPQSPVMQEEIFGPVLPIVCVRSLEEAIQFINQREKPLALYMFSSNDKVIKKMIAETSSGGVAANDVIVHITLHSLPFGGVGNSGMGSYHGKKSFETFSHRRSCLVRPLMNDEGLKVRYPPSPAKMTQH
Method in brief: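 Single-point screen at 10 μM inhibitor, 1% DMSO final. Enzyme in 50 mM Tris–HCl, 5 mM DTT, pH 8.0, with 1 mM NADP+ and 4-NBA at 31 and 250 μM. NADPH fluorescence (ex 340/em 460 nm) or absorbance at 340 nm. Enzyme kept 50–100-fold below substrate; result is % remaining activity.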

H568 [2] = assay: Cytotoxicity against human H568/15 RM cells assessed as reduction in cell viability at 50 to 200 uM incubated for 72 hrs in presence of docetaxel by AlamarBlue staining based analysis; assay type: functional; details: dose 50-200 µM
Method in brief: (§1)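 Primary prostate epithelial cells (radical prostatectomy cancer or transurethral resection BPH) seeded at 5000 cells/well in SCM, 24 h at 37 °C, 5% CO2. Treated with inhibitor at 50 or 200 μM plus 1 nM docetaxel (DMSO stocks 200 mM) for 72 h. Alamar Blue added at 10% volume, 1–4 h at 37 °C. Viability is % of DMSO-treated control; triplicate, mean; paired two-tailed t-test.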

H415 [3] = assay: Cytotoxicity against human H415/15 cells assessed as reduction in cell viability incubated for 72 hrs by AlamarBlue staining based analysis; assay type: functional; details: dose 50-200 µM
Method in brief: (§2)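 Primary prostate epithelial cells (cancer from radical prostatectomy, BPH from transurethral resection) plated 5000 cells/well in SCM for 24 h at 37 °C, 5% CO2, then given inhibitor alone at 50 or 200 μM (200 mM DMSO stocks) for 72 h. Alamar Blue at 10% of volume for 1–4 h. Viability is % of DMSO control; triplicate, mean.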

H415 [4] = assay: Cytotoxicity against human H415/15 cells assessed as reduction in cell viability at 50 to 200 uM incubated for 72 hrs in presence of docetaxel by AlamarBlue staining based analysis; assay type: functional; details: dose 50-200 µM; method in brief: as §1
H568 [5] = assay: Cytotoxicity against human H568/15 RM cells assessed as reduction in cell viability incubated for 72 hrs by AlamarBlue staining based analysis; assay type: functional; details: dose 50-200 µM; method in brief: as §2
H517 [6] = assay: Cytotoxicity against human H517/15 RM cells assessed as reduction in cell viability incubated for 72 hrs by AlamarBlue staining based analysis; assay type: functional; details: dose 50-200 µM; method in brief: as §2
[7] = molecular target: T1, Aldehyde dehydrogenase, dimeric NADP-preferring (Homo sapiens); assay: Inhibition of N-terminal-His6 tagged recombinant human ALDH3A1 using 4-NBA as substrate in absence of NADP+ by fluorimetric analysis
Method in brief: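 The standard 5-min preincubation of enzyme with inhibitor was run without NADP+, and compared with preincubation including cofactor. Fluorimetric NADPH read-out; mean ± SE.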

H517 [8] = assay: Cytotoxicity against human H517/15 RM cells assessed as reduction in cell viability at 50 to 200 uM incubated for 72 hrs in presence of docetaxel by AlamarBlue staining based analysis; assay type: functional; details: dose 50-200 µM; method in brief: as §1
H431 [9] = assay: Cytotoxicity against human H431/14 LM cells assessed as reduction in cell viability at 50 to 200 uM incubated for 72 hrs in presence of docetaxel by AlamarBlue staining based analysis; assay type: functional; details: dose 50-200 µM; method in brief: as §1
H431 [10] = assay: Cytotoxicity against human H431/14 LM cells assessed as reduction in cell viability incubated for 72 hrs by AlamarBlue staining based analysis; assay type: functional; details: dose 50-200 µM; method in brief: as §2
H488 [11] = assay: Cytotoxicity against human H488/14 RM cells assessed as reduction in cell viability at 50 to 200 uM incubated for 72 hrs in presence of docetaxel by AlamarBlue staining based analysis; assay type: functional; details: dose 50-200 µM; method in brief: as §1
H488 [12] = assay: Cytotoxicity against human H488/14 RM cells assessed as reduction in cell viability incubated for 72 hrs by AlamarBlue staining based analysis; assay type: functional; details: dose 50-200 µM; method in brief: as §2
[13] = molecular target: T2, Aldehyde dehydrogenase 1A1 (Homo sapiens, UniProt P00352); assay: Substrate activity at N-terminal-His6 tagged recombinant human ALDH1A1 at 10 uM […] by fluorimetric analysis relative to hexanal; assay type: ADME
T2 sequence (P00352 whole entry): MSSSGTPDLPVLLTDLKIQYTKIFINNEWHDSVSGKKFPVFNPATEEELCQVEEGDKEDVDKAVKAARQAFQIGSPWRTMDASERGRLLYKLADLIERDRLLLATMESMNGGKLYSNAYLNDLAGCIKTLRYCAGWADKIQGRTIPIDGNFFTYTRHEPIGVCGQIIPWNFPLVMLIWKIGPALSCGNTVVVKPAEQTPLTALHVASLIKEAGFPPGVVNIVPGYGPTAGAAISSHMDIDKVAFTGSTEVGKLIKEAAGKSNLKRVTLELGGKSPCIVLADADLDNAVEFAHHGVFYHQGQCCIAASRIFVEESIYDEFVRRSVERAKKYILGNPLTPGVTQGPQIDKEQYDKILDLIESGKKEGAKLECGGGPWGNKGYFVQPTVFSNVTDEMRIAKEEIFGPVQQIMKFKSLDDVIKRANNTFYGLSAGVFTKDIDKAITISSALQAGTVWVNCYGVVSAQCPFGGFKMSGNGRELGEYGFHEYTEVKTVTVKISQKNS
Method in brief: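 Compound at 10 μM used as substrate in place of hexanal. Buffer 50 mM HEPES, 0.5 mM EDTA, 0.5 mM DTT, pH 8.0, with 500 μM NAD+. NADH fluorescence (ex 340/em 460 nm). Activity given as % of that with 10 μM hexanal; mean ± SE.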

[14] = molecular target: T3, Aldehyde dehydrogenase, dimeric NADP-preferring (Homo sapiens, UniProt P30838); assay: Substrate activity at N-terminal-His6 tagged recombinant human ALDH3A1 at 10 uM […] by fluorimetric analysis relative to 4-NBA; assay type: ADME
T3 sequence (P30838 whole entry): T1 sequence (whole entry)
Method in brief: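 Compound at 10 μM used as substrate in place of 4-NBA. Buffer 50 mM Tris–HCl, 5 mM DTT, pH 8.0, with 1 mM NADP+. NADPH fluorescence (ex 340/em 460 nm). Activity given as % of that with 10 μM 4-NBA; mean ± SE.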

PC-3 = assay: Antiproliferative activity against human PC-3 cells expressing ALDH1A1 and ALDH3A1 assessed as reduction in cell survival measured after 96 hrs by MTT assay; assay type: functional, cell-based; details: PC-3, 96 h
Method in brief: (§3)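 Adherent prostate cancer cells seeded in 96-well plates, left overnight at 37 °C, 5% CO2, 100% humidity, then exposed to compounds at 12.5–200 μM for 96 h. Read-out: MTT (0.5 mg/mL) added for 4 h at 37 °C, formazan dissolved in DMSO, absorbance at 540 nm. IC50 from five-dose screen.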

LNCaP = assay: Antiproliferative activity against human LNCaP cells expressing ALDH1A3 assessed as reduction in cell survival measured after 96 hrs by MTT assay; assay type: functional, cell-based; method in brief: as §3
DU-145 = assay: Antiproliferative activity against human DU145 cells expressing ALDH1A1 assessed as reduction in cell survival measured after 96 hrs by MTT assay; assay type: functional, cell-based; details: DU-145, 96 h; method in brief: as §3

| Activity [1] | SMILES | Activity (H415 [3]) | Activity (H568 [5]) | Activity (H517 [6]) | Activity (H431 [10]) | Activity (H488 [12]) | other results |
| --- | --- | --- | --- | --- | --- | --- | --- |
| < 15% | CCCN(CCC)c1ccc(C=O)cc1 | – | – | – | – | – | – |
| < 15% | CCCN(CCC)c1ccc(C=O)cc1Cl | – | – | – | – | – | – |
| < 15% | CCCN(CCC)c1ccc(C=O)cc1C | – | – | – | – | – | pIC50 (PC-3): 3.97; pIC50 (LNCaP): 4.21; pIC50 (DU-145): 3.99 |

Further lines, the molecule ahead of its results:

| SMILES | Activity [1] | Activity (H415 [3]) | Activity (H568 [5]) | Activity (H517 [6]) | Activity (H431 [10]) | Activity (H488 [12]) | other results |
| --- | --- | --- | --- | --- | --- | --- | --- |
| CCCN(CCC)c1ccc(C=O)cc1[N+](=O)[O-] | < 15% | Dose-Dependent Effect | Dose-Dependent Effect | Dose-Dependent Effect | Dose-Dependent Effect | Dose-Dependent Effect | Activity (H568 [2]): Active; Activity (H415 [4]): Active; inhibition [7]: Active; Activity (H517 [8]): Active; Activity (H431 [9]): Active; Activity (H488 [11]): Active |
| CCCN(CCC)c1ccc(C=O)cc1Br | < 15% | Dose-Dependent Effect | Dose-Dependent Effect | Dose-Dependent Effect | Dose-Dependent Effect | Dose-Dependent Effect | Activity (H568 [2]): Active; Activity (H415 [4]): Active; Activity (H517 [8]): Active; Activity [13]: 3.14%; Activity [14]: < 5%; Activity (H431 [9]): Active; Activity (H488 [11]): Active |
| CCCN(CCC)c1ccc(C=O)cc1OC | – | – | – | – | – | – | pIC50 (PC-3): 4.12; pIC50 (LNCaP): 4.30; pIC50 (DU-145): 4.15 |
| CCN(CC)c1ccc(C=O)cc1 | – | Dose-Dependent Effect | Dose-Dependent Effect | Dose-Dependent Effect | Dose-Dependent Effect | Dose-Dependent Effect | – |

Reference: ChEMBL document CHEMBL5046287 (J Med Chem, 2022)
